Source: ChEMBL document CHEMBL1949545, “Synthesis and evaluation of malonate-based inhibitors of phosphosugar-metabolizing enzymes: class II fructose-1,6-bis-phosphate aldolases, type I phosphomannose isomerase, and phosphoglucose isomerase” (Bioorg Med Chem, 2012)
Active and inactive are the calls of the source. The calls are words filed in the database; no cut-off is given here.

Columns and labels:
[1] = biological target: T1, Fructose-bisphosphate aldolase A (Oryctolagus cuniculus, UniProt P00883); experiment: Inhibition of rabbit muscle FBA-1
T1 sequence (P00883 whole entry): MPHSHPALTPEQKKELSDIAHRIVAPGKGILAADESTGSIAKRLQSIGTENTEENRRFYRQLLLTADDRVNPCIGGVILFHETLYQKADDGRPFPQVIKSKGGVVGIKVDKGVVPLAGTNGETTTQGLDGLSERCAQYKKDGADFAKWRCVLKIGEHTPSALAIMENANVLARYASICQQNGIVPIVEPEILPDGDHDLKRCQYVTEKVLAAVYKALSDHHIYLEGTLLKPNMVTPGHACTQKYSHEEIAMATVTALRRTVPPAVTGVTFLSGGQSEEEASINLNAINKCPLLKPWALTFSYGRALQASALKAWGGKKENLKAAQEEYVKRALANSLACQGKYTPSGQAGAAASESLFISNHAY

[2] = Inhibition of Candida albicans FBA-2
[3] = Inhibition of Mycobacterium tuberculosis FBA-2
[4] = Inhibition of Helicobacter pylori FBA-2
[5] = tested on: Candida albicans; experiment: Antimicrobial activity against Candida albicans at 1 mM; type: functional, organism-based
How it was run: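 Growth inhibition was tested in cultivated microbial cultures at concentrations up to 1 mM.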

[6] = tested on: Mycobacterium tuberculosis; experiment: Antimicrobial activity against Mycobacterium tuberculosis at 1 mM; type: functional, organism-based
[7] = tested on: Yersinia pestis; experiment: Antimicrobial activity against Yersinia pestis at 1 mM; type: functional, organism-based
[8] = Inhibition of Yersinia pestis FBA-2
[9] = Inhibition of yeast PGI; design: species or system Saccharomyces cerevisiae
[10] = Inhibition of Escherichia coli PMI

Compound	Ki [1]	Ki [2]	Ki [3]	Ki [4]	Activity [5]	Activity [6]	Activity [7]	Ki [8]	IC50 [9]	Ki [10]	Ki [9]	IC50 [10]
O=C(O)C(CCCCN(O)C(=O)COP(=O)(O)O)C(=O)O	257 µM	0.05 µM	0.004 µM	0.04 µM	inactive	inactive	inactive	0.008 µM	–	–	–	–
O=C(O)C(CC(=O)N(O)CCCCOP(=O)(O)O)C(=O)O	500 µM	2300 µM	500 µM	250 µM	inactive	inactive	inactive	1500 µM	–	–	–	–
O=C(COP(=O)(O)O)N(O)CCCCOP(=O)(O)O	–	–	–	–	inactive	inactive	inactive	–	–	–	–	–
NO.O=C(O)C(C[C@@H](O)[C@@H](O)[C@H](O)C(=O)NO)C(=O)O	–	–	–	–	–	–	–	–	2290 µM	162 µM	–	–
O=C(CO)N(O)CCCCOP(=O)(O)O	> 1000 µM	0.76 µM	0.175 µM	1.2 µM	–	–	–	0.08 µM	–	–	–	–
O=C(NO)[C@@H](O)[C@H](O)[C@H](O)COP(=O)(O)O	–	–	–	–	–	–	–	–	–	0.08 µM	0.23 µM	–
O=C(NO)[C@@H](O)[C@H](O)[C@H](O)CO	–	–	–	–	–	–	–	–	5540 µM	–	–	10000 µM
